Consider eleven compounds from ChEMBL document CHEMBL3286367, “Synthesis of new class of spirocarbocycle derivatives by multicomponent domino reaction and their evaluation for antimicrobial, anticancer activity and molecular docking studies” (2014).

The test system of assay [1] is Staphylococcus aureus. In words: Antimicrobial activity against Staphylococcus aureus MTCC 96 assessed as absence of visible growth after 48 to 72 hrs. Type of assay: functional.
The subject of assay [2] is Proteus vulgaris. In words: Antimicrobial activity against Proteus vulgaris MTCC 1771 assessed as zone of inhibition at 1 mg/disc after 24 hrs incubation by disc diffusion assay. The assay is classed as functional. In short, it runs like this: (§1)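 Inocula grown in Mueller Hinton broth for 24 h at 37 °C and swabbed onto Mueller Hinton agar. Discs carried 1 mg compound each and stood 30 min at room temperature before 24 h incubation at 37 °C. Solvent as negative control. Inhibition zones recorded in mm; experiment done twice.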
(In general: In agar diffusion tests the substance spreads into inoculated agar from a disc or well.)

Assay [3] has as its system Klebsiella pneumoniae. The experiment in a line: Antimicrobial activity against Klebsiella pneumonia MTCC 109 assessed as absence of visible growth after 24 hrs.
The test system of assay [4] is Staphylococcus aureus. The experiment in a line: Antimicrobial activity against Staphylococcus aureus MTCC 96 assessed as zone of inhibition at 1 mg/disc after 24 hrs incubation by disc diffusion assay. The assay is classed as functional. In short, it runs like this: as §1
Another assay deals with Malassezia pachydermatis. The experiment in a line: Antifungal activity against Malassezia pachydermatis assessed as zone of inhibition at 1 mg/disc after 48 hrs incubation by disc diffusion assay. The assay is classed as functional. In short, it runs like this: (§2)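 Disc diffusion on Mueller Hinton agar with swabbed cultures, 1 mg compound per disc. Discs stood 30 min at room temperature for diffusion, then plates incubated 48 h at 28 °C. Solvent as negative control. Yeast pre-grown in Sabouraud dextrose broth at 28 °C for 48-72 h; filamentous fungal spores came from SDA slants grown 10 days at 28 °C. Zone diameters in mm; run twice.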

For the next assay, the system named is Candida albicans. The experiment in a line: Antifungal activity against Candida albicans MTCC 227 assessed as zone of inhibition at 1 mg/disc after 48 hrs incubation by disc diffusion assay. Type of assay: functional. In short, it runs like this: as §2
Assay [5] concerns Shigella flexneri. In words: Antimicrobial activity against Shigella flexneri MTCC 1457 assessed as zone of inhibition at 1 mg/disc after 24 hrs incubation by disc diffusion assay. Type of assay: functional. In short, it runs like this:
as §1

Assay [6] concerns Klebsiella aerogenes. The experiment in a line: Antimicrobial activity against Enterobacter aerogenes MTCC 111 assessed as absence of visible growth after 48 to 72 hrs. The assay is classed as functional.
Assay [7] relates to Staphylococcus aureus. The experiment in a line: Antimicrobial activity against methicillin-resistant Staphylococcus aureus assessed as zone of inhibition at 1 mg/disc after 24 hrs incubation by disc diffusion assay. Type of assay: functional. In short, it runs like this: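 Inoculum grown in Mueller Hinton broth 24 h at 37°C, swabbed onto Mueller Hinton agar and dried 10 min. Discs loaded at 1 mg/disc, then 30 min at room temperature for diffusion. Plates incubated 24 h at 37°C. Solvent negative control; streptomycin positive control. Zone of inhibition read in mm; experiment done twice.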

For assay [8], the system named is Staphylococcus aureus. The experiment in a line: Antimicrobial activity against methicillin-resistant Staphylococcus aureus assessed as absence of visible growth after 48 to 72 hrs. Type of assay: functional. In short, it runs like this: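 Broth two-fold serial dilution in 96-well plates, 1000 to 7.81 µg/mL, compound dissolved in DMSO (2%). Inoculum grown in Mueller Hinton broth 24 h at 37°C. Streptomycin positive control. 5 µl of tested broth plated on MHA; MIC is the lowest concentration inhibiting visible growth on agar.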

The test system of assay [9] is Klebsiella pneumoniae. In words: Antimicrobial activity against Klebsiella pneumonia MTCC 109 assessed as zone of inhibition at 1 mg/disc after 24 hrs incubation by disc diffusion assay. The assay is classed as functional. In short, it runs like this: as §1
Assay [10] has as its system Staphylococcus epidermidis. In words: Antimicrobial activity against Staphylococcus epidermidis MTCC 3615 assessed as zone of inhibition at 1 mg/disc after 24 hrs incubation by disc diffusion assay. The assay is classed as functional. In short, it runs like this: as §1
For assay [11], the system named is Shigella flexneri. The experiment in a line: Antimicrobial activity against Shigella flexneri MTCC 1457 assessed as absence of visible growth after 24 hrs.
Assay [12] concerns Salmonella typhimurium. The experiment in a line: Antimicrobial activity against Salmonella typhimurium MTCC 1251 assessed as absence of visible growth after 48 to 72 hrs. The assay is classed as functional, Salmonella enterica subsp. enterica serovar Typhimurium. Particulars: Salmonella enterica.
Assay [13] deals with Salmonella typhimurium. In words: Antimicrobial activity against Salmonella typhimurium MTCC 1251 assessed as zone of inhibition at 1 mg/disc after 24 hrs incubation by disc diffusion assay. Type of assay: functional, Salmonella enterica subsp. enterica serovar Typhimurium. The following applies: for inhibition: Salmonella enterica subsp. enterica serovar Typhimurium. In short, it runs like this:
as §1

Assay [14] has as its system Staphylococcus epidermidis. In words: Antimicrobial activity against Staphylococcus epidermidis MTCC 3615 assessed as absence of visible growth after 24 hrs.
Assay [15] deals with Micrococcus luteus. The experiment in a line: Antimicrobial activity against Micrococcus luteus MTCC 106 assessed as zone of inhibition at 1 mg/disc after 24 hrs incubation by disc diffusion assay. Type of assay: functional. In short, it runs like this: as §1
Assay [16] relates to Proteus vulgaris. In words: Antimicrobial activity against Proteus vulgaris MTCC 1771 assessed as absence of visible growth after 48 to 72 hrs. The assay is classed as functional.
For assay [17], the system named is Klebsiella aerogenes. In words: Antimicrobial activity against Enterobacter aerogenes MTCC 111 assessed as zone of inhibition at 1 mg/disc after 24 hrs incubation by disc diffusion assay. The assay is classed as functional. In short, it runs like this: as §1
In assay [18] the test system is Micrococcus luteus. In words: Antimicrobial activity against Micrococcus luteus MTCC 106 assessed as absence of visible growth after 48 to 72 hrs. Type of assay: functional.

Values after ≈ are worked out from the molar mass of the structure shown. Active and inactive are the calls of the source.

In the case of `N#CC1=C(N)C2(C(=O)c3ccccc3C2=O)[C@@H](c2ccccc2F)[C@@H]2CCCC=C12` (relative stereo), the minimum inhibitory concentration (MIC) is 250 µg/mL (≈ 627 µM) with Staphylococcus aureus [1]; 125 µg/mL (≈ 314 µM) in the assay with Klebsiella pneumoniae [3]; 250 µg/mL (≈ 627 µM) in the assay on Klebsiella aerogenes [6]; 250 µg/mL (≈ 627 µM) in the assay on Staphylococcus aureus [8]; 250 µg/mL (≈ 627 µM) with Shigella flexneri [11]; 500 µg/mL (≈ 1250 µM) with Salmonella typhimurium [12]. The MIC (in assay [14]; in the assay on Proteus vulgaris [16]; in the assay with Micrococcus luteus [18]) was 250 µg/mL (≈ 627 µM) throughout. Moreover, the “inhibition zone (IZ)” value is on record as 12 mm with Proteus vulgaris [2]; 14 mm in the assay on Staphylococcus aureus [4]; 10 mm with Candida albicans; 14 mm in the assay on Shigella flexneri [5]; 13 mm in the assay on Staphylococcus aureus [7]; 16 mm in the assay with Klebsiella pneumoniae [9]. Further, the “inhibition zone (IZ)” value is recorded as 14 mm in assay [10], 10 mm in the assay with Salmonella typhimurium [13], 15 mm in the assay with Micrococcus luteus [15] and 12 mm in the assay on Klebsiella aerogenes [17]. Besides, in the assay on Malassezia pachydermatis, the inhibition entry was “inactive”.

With `CC(=O)N1CCN(c2ccc(OCC3COC(Cn4ccnc4)(c4ccc(Cl)cc4Cl)O3)cc2)CC1` (racemic) [KETOCONAZOLE], the “inhibition zone (IZ)” value in the assay on Malassezia pachydermatis is 26 mm; in the assay on Candida albicans, 28 mm.

`COc1ccc([C@H]2[C@@H]3CCC=C3C(C#N)=C(N)C23C(=O)c2ccccc2C3=O)cc1` (relative stereo): the inhibition entry (in the assay with Proteus vulgaris [2]; in the assay with Staphylococcus aureus [4]; with Malassezia pachydermatis; in the assay with Candida albicans; with Shigella flexneri [5]; in assay [10]) was “inactive” throughout. For the same compound, the inhibition entry in the assay with Salmonella typhimurium [13] and in the assay on Klebsiella aerogenes [17] was “inactive” in each case. Also, the “inhibition zone (IZ)” value with Staphylococcus aureus [7] came to 10 mm; with Klebsiella pneumoniae [9] it was 11 mm; in the assay with Micrococcus luteus [15] it was 8 mm.

For the compound `N#CC1=C(N)C2(C(=O)c3ccccc3C2=O)[C@@H](c2ccoc2)[C@@H]2CCCC=C12` (relative stereo), the minimum inhibitory concentration (MIC) was determined as 250 µg/mL (≈ 675 µM) in the assay on Staphylococcus aureus [1]; 250 µg/mL (≈ 675 µM) in the assay on Klebsiella pneumoniae [3]; 250 µg/mL (≈ 675 µM) in the assay with Klebsiella aerogenes [6]; 250 µg/mL (≈ 675 µM) in the assay on Staphylococcus aureus [8]; 250 µg/mL (≈ 675 µM) in the assay with Shigella flexneri [11]; 500 µg/mL (≈ 1350 µM) with Salmonella typhimurium [12]. For the same compound, the minimal inhibitory concentration (MIC) in assay [14] came to 250 µg/mL (≈ 675 µM); in the assay with Proteus vulgaris [16], 250 µg/mL (≈ 675 µM); with Micrococcus luteus [18] it was 125 µg/mL (≈ 337 µM). For the same compound, the “inhibition zone (IZ)” value in the assay with Proteus vulgaris [2] is 15 mm; in the assay with Staphylococcus aureus [4], 14 mm; with Malassezia pachydermatis it was 12 mm; in the assay on Candida albicans, 13 mm; with Shigella flexneri [5], 14 mm; with Staphylococcus aureus [7], 13 mm. The “inhibition zone (IZ)” value with Klebsiella pneumoniae [9] amounted to 12 mm; in assay [10], 12 mm; in the assay on Salmonella typhimurium [13], 10 mm; in the assay on Micrococcus luteus [15] it was 18 mm; in the assay with Klebsiella aerogenes [17], 15 mm.

Consider `N#CC1=C(N)[C@]2(C(=O)Nc3ccccc32)[C@@H](c2ccoc2)[C@@H]2CCCC=C12`, for which the inhibition result with Proteus vulgaris [2], in the assay on Staphylococcus aureus [4], in the assay with Malassezia pachydermatis, in the assay with Candida albicans, with Shigella flexneri [5] and in the assay with Klebsiella pneumoniae [9] was “inactive” throughout. Besides, the inhibition result (in [10]; in the assay with Salmonella typhimurium [13]; in the assay on Klebsiella aerogenes [17]) was “inactive” throughout. Moreover, the “inhibition zone (IZ)” value in the assay with Staphylococcus aureus [7] is given as 10 mm; in the assay on Micrococcus luteus [15], 8 mm.

With `Cc1ccc([C@H]2[C@@H]3CCCC=C3C(C#N)=C(N)C23C(=O)CCCC3=O)cc1` (relative stereo), the “inhibition zone (IZ)” value with Proteus vulgaris [2] stood at 9 mm; in the assay with Klebsiella pneumoniae [9], 10 mm. Besides, the inhibition entry (in the assay on Staphylococcus aureus [4]; with Malassezia pachydermatis; with Candida albicans; in the assay with Shigella flexneri [5]; in the assay with Staphylococcus aureus [7]; in [10]) was “inactive” throughout. The inhibition entry in the assay with Salmonella typhimurium [13], with Micrococcus luteus [15] and in the assay on Klebsiella aerogenes [17] was “inactive” each time.

As for `N#CC1=C(N)[C@]2(C(=O)Nc3ccccc32)[C@@H](c2ccccn2)[C@@H]2CCCC=C12`, the “inhibition zone (IZ)” value worked out at 10 mm in the assay with Proteus vulgaris [2]; 11 mm in the assay with Malassezia pachydermatis; 12 mm with Candida albicans; 9 mm in [10]; 11 mm in the assay with Salmonella typhimurium [13]; 8 mm in the assay on Klebsiella aerogenes [17]. Besides, the inhibition result in the assay on Staphylococcus aureus [4], with Shigella flexneri [5], in the assay on Staphylococcus aureus [7], in the assay with Klebsiella pneumoniae [9] and in the assay with Micrococcus luteus [15] was “inactive” in each case.

For `COc1ccc([C@H]2[C@@H]3CCCC=C3C(C#N)=C(N)[C@]23C(=O)Nc2ccccc23)cc1`, the inhibition result with Proteus vulgaris [2] was “inactive”. The “inhibition zone (IZ)” value in the assay with Staphylococcus aureus [4] came to 10 mm; with Malassezia pachydermatis it was 13 mm; with Candida albicans, 10 mm; in the assay with Shigella flexneri [5], 8 mm; with Staphylococcus aureus [7], 11 mm; with Klebsiella pneumoniae [9] it was 9 mm. The “inhibition zone (IZ)” value in assay [10] came to 9 mm; in the assay on Salmonella typhimurium [13], 8 mm; with Micrococcus luteus [15], 8 mm; with Klebsiella aerogenes [17], 10 mm.

With `COc1ccc([C@H]2[C@@H]3CCCC=C3C(C#N)=C(N)C23C(=O)c2ccccc2C3=O)cc1` (relative stereo), the inhibition result with Proteus vulgaris [2], with Candida albicans, in the assay on Shigella flexneri [5], in the assay with Staphylococcus aureus [7] and with Salmonella typhimurium [13] was “inactive” throughout. The “inhibition zone (IZ)” value is 11 mm with Staphylococcus aureus [4]; 10 mm with Malassezia pachydermatis; 10 mm in the assay on Klebsiella pneumoniae [9]; 12 mm in assay [10]; 11 mm in the assay on Micrococcus luteus [15]; 10 mm in the assay on Klebsiella aerogenes [17].

In the case of `N#CC1=C(N)C2(C(=O)c3ccccc3C2=O)[C@@H](c2ccc(Br)cc2)[C@@H]2CCCC=C12` (relative stereo), the inhibition result (in the assay with Proteus vulgaris [2]; in the assay on Malassezia pachydermatis; with Shigella flexneri [5]; in assay [10]; with Micrococcus luteus [15]; in the assay on Klebsiella aerogenes [17]) was “inactive” throughout. Moreover, the “inhibition zone (IZ)” value is reported as 14 mm with Staphylococcus aureus [4]; 10 mm in the assay with Candida albicans; 13 mm with Staphylococcus aureus [7]; 10 mm with Klebsiella pneumoniae [9]; 12 mm with Salmonella typhimurium [13].

With `N#CC1=C(N)C2(C(=O)c3ccccc3C2=O)[C@@H](c2ccc(Cl)cc2)[C@@H]2CCCC=C12` (relative stereo), the inhibition result in the assay on Proteus vulgaris [2], in the assay with Malassezia pachydermatis, in the assay with Candida albicans, with Klebsiella pneumoniae [9] and in the assay on Micrococcus luteus [15] was “inactive” throughout. In addition, the “inhibition zone (IZ)” value was determined as 9 mm in the assay on Staphylococcus aureus [4]; 8 mm in the assay on Shigella flexneri [5]; 13 mm in the assay with Staphylococcus aureus [7]; 8 mm in assay [10]; 10 mm in the assay with Salmonella typhimurium [13]; 13 mm with Klebsiella aerogenes [17].

A word on the MIC: it is the smallest concentration in the dilution series that meets the test's criterion for growth inhibition.
